Measurements taken from paper PMC11904594 (Current Research in Microbial Sciences, 2025).
Values after ≈ are worked out from the molar mass of the structure shown.

How the values were obtained:
P. aeruginosa (ST175–1) [1] = assay: Minimum bactericidal concentration; assay type: cell-based, Pseudomonas aeruginosa; conditions: lowest concentration reducing at least 99.9 % of growth, plated on LB, 37 °C, 24 h, triplicate
[2] = tested on: 11 bacterial strains (S. aureus, P. aeruginosa, A. baumannii, K. pneumoniae, E. coli); assay: Antimicrobial activity screening, summary over groups of strains; assay type: cell-based; conditions: 50 µg/ml screen; all strains, Gram-negative and Gram-positive
E. coli ATCC 25,922 [3] = assay: MIC, broth microdilution; assay type: cell-based, Escherichia coli; conditions: MHB II, 10^6 CFU/ml, 37 °C, 24 h, triplicate
Summary of the method: (§1)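 Broth microdilution per CLSI. Strains were freshly plated on LB agar from glycerol stocks; the colistin-resistant lpxD mutant was plated on LB with 10 µg/ml colistin. Inoculum was 10^6 CFU/ml in Mueller Hinton broth II with two-fold dilutions of test compound from 100 to 0.10 µg/ml, incubated at 37 °C for 24 h. MIC was the lowest concentration with no growth.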

A. baumannii Ab-1 [4] = assay: Minimum bactericidal concentration; assay type: cell-based, Acinetobacter baumannii; conditions: lowest concentration reducing at least 99.9 % of growth, plated on LB, 37 °C, 24 h, triplicate
K. pneumoniae CG258 [5] = assay: Inhibition of biofilm formation; assay type: cell-based, Klebsiella pneumoniae; conditions: ¼ MIC
Summary of the method: (§2)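 Medium was discarded, wells washed with PBS, and biofilm stained with 1 % crystal violet for 15 min at room temperature. After two PBS washes, stain was eluted in 70 % ethanol and read at 595 nm. SBF = (OD595 − OD595 […])/OD600: weak ≤0.5, moderate 0.5–1, strong >1. Triplicate; Kruskal-Wallis with Dunn's test.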

P. aeruginosa ST175–1 = assay: Inhibition of biofilm formation; assay type: cell-based, Pseudomonas aeruginosa; conditions: ¼ MIC
Summary of the method: as §2

A. baumannii ATCC 19,606 [6] = assay: MIC, broth microdilution; assay type: cell-based, Acinetobacter baumannii; conditions: MHB II, 10^6 CFU/ml, 37 °C, 24 h, triplicate
Summary of the method: as §1

A. baumannii IB010 [7] = assay: MIC, broth microdilution; assay type: cell-based, Acinetobacter baumannii; conditions: MHB II, 10^6 CFU/ml, 37 °C, 24 h, triplicate
Summary of the method: as §1

A. baumannii Ab-1 [8] = assay: Inhibition of biofilm formation; assay type: cell-based, Acinetobacter baumannii; conditions: ¼ MIC
Summary of the method: as §2

E. coli ESBL 1057.1 [9] = assay: MIC, broth microdilution; assay type: cell-based, Escherichia coli; conditions: MHB II, 10^6 CFU/ml, 37 °C, 24 h, triplicate
Summary of the method: as §1

K. pneumoniae CG258 [10] = assay: Time-kill assay; assay type: cell-based, Klebsiella pneumoniae; conditions: 24 h
Summary of the method: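 Broth without compound was the growth control. Samples taken at 0, 3, 6 and 24 h were diluted and plated on MH II agar for CFU counts. Each curve was run at least in duplicate.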

S. aureus ATCC 29,213 [11] = assay: Minimum bactericidal concentration; assay type: cell-based, Staphylococcus aureus; conditions: lowest concentration reducing at least 99.9 % of growth, plated on LB, 37 °C, 24 h, triplicate
11 bacterial strains = assay: MBC, summary over all strains; assay type: cell-based; conditions: highest value over all strains, converted to molar
Summary of the method: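 The no-peptide growth well, serially diluted and plated, served as reference. Percent growth was calculated from CFU counts; MBC was the lowest concentration giving ≥99.9 % reduction (CLSI). Triplicate.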

A. baumannii ATCC 19,606 [12] = assay: Inhibition of biofilm formation; assay type: cell-based, Acinetobacter baumannii; conditions: ¼ MIC
Summary of the method: as §2

A. baumannii ATCC 19,606 [13] = assay: Minimum bactericidal concentration; assay type: cell-based, Acinetobacter baumannii; conditions: lowest concentration reducing at least 99.9 % of growth, plated on LB, 37 °C, 24 h, triplicate
S. aureus ATCC 29,213 [14] = assay: MIC, broth microdilution; assay type: cell-based, Staphylococcus aureus; conditions: MHB II, 10^6 CFU/ml, 37 °C, 24 h, triplicate
Summary of the method: as §1

S. aureus MRSA USA 300 [15] = assay: Minimum bactericidal concentration; assay type: cell-based, Staphylococcus aureus; conditions: lowest concentration reducing at least 99.9 % of growth, plated on LB, 37 °C, 24 h, triplicate
A. baumannii IB010 [16] = assay: Minimum bactericidal concentration; assay type: cell-based, Acinetobacter baumannii; conditions: lowest concentration reducing at least 99.9 % of growth, plated on LB, 37 °C, 24 h, triplicate
[17] = tested on: P. aeruginosa ATCC 27,853; assay: MIC, broth microdilution; assay type: cell-based, Pseudomonas aeruginosa; conditions: MHB II, 10^6 CFU/ml, 37 °C, 24 h, triplicate
Summary of the method: as §1

[18] = tested on: K. pneumoniae ATCC 43,816; assay: Minimum bactericidal concentration; assay type: cell-based, Klebsiella pneumoniae; conditions: lowest concentration reducing at least 99.9 % of growth, plated on LB, 37 °C, 24 h, triplicate
[19] = tested on: P. aeruginosa ATCC 27,853; assay: Minimum bactericidal concentration; assay type: cell-based, Pseudomonas aeruginosa; conditions: lowest concentration reducing at least 99.9 % of growth, plated on LB, 37 °C, 24 h, triplicate
P. aeruginosa (ST175–1) [20] = assay: MIC, broth microdilution; assay type: cell-based, Pseudomonas aeruginosa; conditions: MHB II, 10^6 CFU/ml, 37 °C, 24 h, triplicate
Summary of the method: as §1

Stability in human serum = assay type: in vitro ADME; conditions: 25 % (v/v)
Summary of the method: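 Test compound was added to RPMI with human serum pre-equilibrated at 37 °C, giving 333.33 µM final compound and 25 % (v/v) final serum. Mixtures were stirred at 37 °C for 10, 30, 45 or 60 min. Proteins were precipitated with 96 % ethanol, cooled at 4 °C for 15 min and spun at 14,000 g. Supernatants were run on C18 RP-HPLC (TFA/CH3CN gradient, 220 nm); degradation was taken from loss of native peak area. Duplicate.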

S. aureus MRSA USA 300 [21] = assay: MIC, broth microdilution; assay type: cell-based, Staphylococcus aureus; conditions: MHB II, 10^6 CFU/ml, 37 °C, 24 h, triplicate
Summary of the method: as §1

[22] = tested on: Galleria mellonella larvae; assay: In vivo toxicity in Galleria mellonella larvae; conditions: G. mellonella larvae, 50 µg/larvae (10 μl of 5 mg/ml), 30 °C, N=10 per group
Summary of the method: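 Sixth-instar Galleria mellonella larvae (200–300 mg) were held in sawdust at 4 °C until use. Groups of ten were injected with 10 μl of test compound, colistin or 0.9 % NaCl saline control into the second rear proleg, then kept at 30 °C.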

[23] = tested on: K. pneumoniae ATCC 43,816; assay: MIC, broth microdilution; assay type: cell-based, Klebsiella pneumoniae; conditions: MHB II, 10^6 CFU/ml, 37 °C, 24 h, triplicate
Summary of the method: as §1

K. pneumoniae CG258 [24] = assay: Minimum bactericidal concentration; assay type: cell-based, Klebsiella pneumoniae; conditions: lowest concentration reducing at least 99.9 % of growth, plated on LB, 37 °C, 24 h, triplicate
A. baumannii Ab-1 [25] = assay: MIC, broth microdilution; assay type: cell-based, Acinetobacter baumannii; conditions: MHB II, 10^6 CFU/ml, 37 °C, 24 h, triplicate
Summary of the method: as §1

E. coli ATCC 25,922 [26] = assay: Minimum bactericidal concentration; assay type: cell-based, Escherichia coli; conditions: lowest concentration reducing at least 99.9 % of growth, plated on LB, 37 °C, 24 h, triplicate
E. coli ESBL 1057.1 [27] = assay: Minimum bactericidal concentration; assay type: cell-based, Escherichia coli; conditions: lowest concentration reducing at least 99.9 % of growth, plated on LB, 37 °C, 24 h, triplicate
[28] = tested on: K. pneumoniae ATCC 43,816; assay: Inhibition of biofilm formation; assay type: cell-based, Klebsiella pneumoniae; conditions: ¼ MIC
Summary of the method: as §2

K. pneumoniae CG258 [29] = assay: MIC, broth microdilution; assay type: cell-based, Klebsiella pneumoniae; conditions: MHB II, 10^6 CFU/ml, 37 °C, 24 h, triplicate
Summary of the method: as §1

erythrocytes = conditions: percent hemolysis at 150 μM (table footnote); ref Oddo et al., 2016; cited from earlier work

| Structure (SMILES) | MBC (P. aeruginosa (ST175–1) [1]) [µg/mL] | growth inhibition of all the strains [2] | MIC (E. coli ATCC 25,922 [3]) [µg/mL] | MBC (A. baumannii Ab-1 [4]) [µg/mL] | MIC (A. baumannii ATCC 19,606 [6]) [µg/mL] | MIC (A. baumannii IB010 [7]) [µg/mL] | MIC (E. coli ESBL 1057.1 [9]) [µg/mL] | bactericidal activity in time-kill assay (K. pneumoniae CG258 [10]; peptide at 2× MIC) | MBC (S. aureus ATCC 29,213 [11]) [µg/mL] | MBC (A. baumannii ATCC 19,606 [13]) [µg/mL] | MIC (S. aureus ATCC 29,213 [14]) [µg/mL] | MBC (S. aureus MRSA USA 300 [15]) [µg/mL] | MBC (A. baumannii IB010 [16]) [µg/mL] | MIC [17] [µg/mL] | MBC [18] [µg/mL] | MBC [19] [µg/mL] | MIC (P. aeruginosa (ST175–1) [20]) [µg/mL] | MIC (S. aureus MRSA USA 300 [21]) [µg/mL] | MIC [23] [µg/mL] | MBC (K. pneumoniae CG258 [24]) [µg/mL] | also measured |
| --- | --- | --- | --- | --- | --- | --- | --- | --- | --- | --- | --- | --- | --- | --- | --- | --- | --- | --- | --- | --- | --- |
| CC[C@H](C)[C@H](NC(=O)[C@H](CCCCN)NC(=O)[C@H](CCCCN)NC(=O)[C@H](Cc1ccccc1)NC(=O)[C@H](CC(C)C)NC(=O)[C@@H](CCCCN)NC(=O)[C@@H](N)CCCCN)C(=O)N[C@@H](CC(C)C)C(=O)N[C@@H](CCCCN)C(=O)N[C@@H](Cc1ccc(O)cc1)C(=O)N[C@@H](CC(C)C)C(N)=O [BP145] | 50 (≈ 35.2 µM) | ≈ 90% | 6.25 (≈ 4.4 µM) | 12.5 (≈ 8.8 µM) | 6.25 (≈ 4.4 µM) | 25 (≈ 17.6 µM) | 12.5 (≈ 8.8 µM) | bactericidal | 50 (≈ 35.2 µM) | 12.5 (≈ 8.8 µM) | 50 (≈ 35.2 µM) | 50 (≈ 35.2 µM) | 25 (≈ 17.6 µM) | 50 (≈ 35.2 µM) | 25 (≈ 17.6 µM) | 50 (≈ 35.2 µM) | 50 (≈ 35.2 µM) | 50 (≈ 35.2 µM) | 25 (≈ 17.6 µM) | 12.5 (≈ 8.8 µM) | biofilm formation (K. pneumoniae CG258 [5]): inhibited biofilm formation; SBF index compared to BP607 (P. aeruginosa ST175–1): reduced SBF indices compared to BP607; SBF index compared to BP607 (A. baumannii Ab-1 [8]): reduced SBF indices compared to BP607; highest MBC observed (11 bacterial strains): 35 µM; SBF index compared to BP607 (A. baumannii ATCC 19,606 [12]): reduced SBF indices compared to BP607; remaining at 1 h, 333.33 µM (Stability in human serum): 35%; survival after 24h [22]: 70%; MIC (A. baumannii Ab-1 [25]): 12.5 µg/mL (≈ 8.8 µM); MBC (E. coli ATCC 25,922 [26]): 6.25 µg/mL (≈ 4.4 µM); MBC (E. coli ESBL 1057.1 [27]): 12.5 µg/mL (≈ 8.8 µM); SBF index compared to BP607 [28]: reduced SBF indices compared to BP607; MIC (K. pneumoniae CG258 [29]): 12.5 µg/mL (≈ 8.8 µM) |
| CC[C@@H](C)[C@@H](NC(=O)[C@@H](CCCCN)NC(=O)[C@@H](CCCCN)NC(=O)[C@@H](Cc1ccccc1)NC(=O)[C@@H](CC(C)C)NC(=O)[C@@H](CCCCN)NC(=O)[C@H](N)CCCCN)C(=O)N[C@H](CC(C)C)C(=O)N[C@H](CCCNC(=N)N)C(=O)N[C@H](Cc1ccc(O)cc1)C(=O)N[C@H](CC(C)C)C(N)=O [BP607, reference compound] | 100 (≈ 69 µM) | ≈ 90% | 6.25 (≈ 4.31 µM) | 6.25 (≈ 4.31 µM) | 3.13 (≈ 2.16 µM) | 25 (≈ 17.3 µM) | 12.5 (≈ 8.63 µM) | bactericidal | 50 (≈ 34.5 µM) | 6.25 (≈ 4.31 µM) | 50 (≈ 34.5 µM) | 50 (≈ 34.5 µM) | 50 (≈ 34.5 µM) | 25 (≈ 17.3 µM) | 12.5 (≈ 8.63 µM) | 25 (≈ 17.3 µM) | 50 (≈ 34.5 µM) | 50 (≈ 34.5 µM) | 12.5 (≈ 8.63 µM) | 12.5 (≈ 8.63 µM) | bactericidal activity in time-kill assay (K. pneumoniae CG258 [10]; peptide at the MIC): maintained this bactericidal effect; Hemolysis (erythrocytes): 42%; mortality after 24h [22]: 80%; MIC (A. baumannii Ab-1 [25]): 6.25 µg/mL (≈ 4.31 µM); MBC (E. coli ATCC 25,922 [26]): 6.25 µg/mL (≈ 4.31 µM); MBC (E. coli ESBL 1057.1 [27]): 12.5 µg/mL (≈ 8.63 µM); MIC (K. pneumoniae CG258 [29]): 12.5 µg/mL (≈ 8.63 µM) |
